Reference: article PMC10629916 (Journal of Food and Drug Analysis, 2023)

How the values were obtained:
[1] = Stability test of the 2 analytes in rat plasma; assay type: in vitro ADME
Outline: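 Rat plasma QC samples at low, middle and high levels were assayed in triplicate. They were MeOH-precipitated (1:3), spun at 4500 rpm and 4 °C for 10 min, dried and redissolved in MeOH. The processed samples were held in the autosampler for 12 h and then quantified by UPLC-MS/MS against oxacillin internal standard. Samples counted as stable if bias was within ±15% of nominal.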

[2] = assay type: in vivo, Male Wistar Rats; conditions: male, Wistar, rat, plasma, po, 800 mg/kg
Outline: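 Male Wistar rats (200–250 g) dosed orally with the prescription extract at 800 mg/kg. Plasma was stored at −80 °C, then precipitated with MeOH (1:3). Analysis was by UPLC-MS/MS MRM with oxacillin as internal standard. Parameters came from noncompartmental analysis, reported as mean ± SD.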

[3] = Normal temperature (auto-sampler 12 h), nominal conc 15.62 ng/mL
[4] = Normal temperature (auto-sampler 12 h), nominal conc 31.25 ng/mL
[5] = −80 (storage at −80 °C), nominal conc 15.62 ng/mL
[6] = −80 (storage at −80 °C), nominal conc 31.25 ng/mL
[7] = −80 FT (three freeze–thaw cycles), nominal conc 15.62 ng/mL
[8] = −80 FT (three freeze–thaw cycles), nominal conc 31.25 ng/mL

Compound: C[C@@H]1O[C@@H](OC[C@H]2O[C@@H](Oc3cc(O)c4c(c3)O[C@H](c3ccc(O)cc3)CC4=O)[C@H](O)[C@@H](O)[C@@H]2O)[C@H](O)[C@H](O)[C@H]1O [Narirutin]
- Accuracy (RE, %) [1, 3]: 11.32%
- Observed [1, 3]: 17.94 ± 0.15
- Accuracy (RE, %) [1, 4]: −2.84%
- Observed [1, 4]: 31.04 ± 0.22
- Accuracy (RE, %) ([1]; −80 (storage at −80 °C), nominal conc 0.48 ng/mL): −1.48%
- Accuracy (RE, %) [1, 5]: 9.87%
- Observed [1, 5]: 17.94 ± 0.15
- Accuracy (RE, %) [1, 6]: −3.53%
- Observed [1, 6]: 31.04 ± 0.22
- Accuracy (RE, %) ([1]; −80 FT (three freeze–thaw cycles), nominal conc 0.48 ng/mL): −3.82%
- Accuracy (RE, %) [1, 7]: 12.58%
- Observed [1, 7]: 17.94 ± 0.15
- Accuracy (RE, %) [1, 8]: −3.1%
- Observed [1, 8]: 31.04 ± 0.22
- AUC(0-inf) [2]: 20.2 ± 11.9 ng·h/mL
- AUC(0-t) [2]: 11 ± 5.91 ng·h/mL
- Cmax [2]: 3.29 ± 1.63 ng/mL
- MRT inf [2]: 8.22 ± 2.65 h
- Tmax [2]: 1.01 ± 1.22 h
- half-life [2]: 4.76 ± 1.76 h
